Assay outcomes (PubChem BioAssay)
In the library only some 2.3% were active in any assay of this set; here they are far more common.
OXTR ag = activates the human oxytocin receptor; AID 2435; 320,000 tested, 0.32% active; CHO-OTR cells, Fluo-8 calcium fluorescence; normalized: DMSO 0%, oxytocin 100%; activation, % at 3 µM; P30559;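 active = activation above the mean of all tested compounds plus 3 SD, cutoff set per screening run, cut at about 20% in these data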;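 note: peak over basal fluorescence ratio from a 100 s FLIPR kinetic read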
V1aR counter = V1a receptor agonism, counter-screen for OXTR agonists | 320,000 tested, 0.25% active | AID 2797 | CHO-V1R cells, Fluo-8 calcium fluorescence, agonist mode; 0% DMSO, 100% 3 nM vasopressin | activation, % at 3 µM;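 active = activation above the mean activation of all tested compounds plus 3 SD, per screening run, cut at about 20% in these data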;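 note: signal is peak over basal fluorescence ratio across a 100 second FLIPR read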
Target sequence (P37288 whole entry, looked up): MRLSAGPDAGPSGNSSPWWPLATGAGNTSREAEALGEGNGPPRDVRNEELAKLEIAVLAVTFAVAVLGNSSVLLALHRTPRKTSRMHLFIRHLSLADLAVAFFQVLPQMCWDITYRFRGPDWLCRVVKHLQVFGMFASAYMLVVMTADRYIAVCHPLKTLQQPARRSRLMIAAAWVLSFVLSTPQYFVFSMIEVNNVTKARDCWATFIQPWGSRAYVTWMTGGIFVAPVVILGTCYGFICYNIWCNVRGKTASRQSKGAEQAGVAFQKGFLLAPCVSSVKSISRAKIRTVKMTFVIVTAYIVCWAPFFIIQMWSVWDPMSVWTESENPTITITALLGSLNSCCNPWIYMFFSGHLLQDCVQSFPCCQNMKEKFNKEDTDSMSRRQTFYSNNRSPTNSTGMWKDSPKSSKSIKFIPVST
OXTR potentiator = potentiators of human oxytocin receptor | P30559 | CHO-OTR cells, Fluo-8 calcium fluorescence, potentiator mode; 0% = oxytocin EC15, 100% = EC100 | activation, % at 3 µM | 320,000 tested, 0.061% active;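 active = activation above that plate's cutoff, the mean activation of tested compounds plus 3 SD, cut at about 6.6% in these data, passing the limit was not always enough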;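 note: 100% uses oxytocin at 75 nM as the full agonist control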
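Material: human OTR in CHO cells. Compound: 3.0 µM, one dose. Timing: compound 6 min at room temperature before oxytocin, 100 s read. Evaluation: % activation of max/min ratio relative to oxytocin controls. Replication: single well per compound, singlicate. Signal: Fluo-8 calcium dye fluorescence.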
TAAR1 antag = human TAAR1 antagonism; Q96RJ0; 360,000 tested, 1.5% active; AID 624466; CHO RD-HGA16 TAAR1, Fluo-8 calcium fluorescence, antagonist; inhibition, % at 3 µM;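 active = inhibition above a per-plate cutoff, the mean inhibition of test compounds on that plate plus 3 SD, cut at about 49% in these data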;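 note: 0% = DMSO plus EC80 beta-PEA response and 100% = DMSO alone without agonist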
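Material: RD-HGA16 CHO cells with stable hTAAR1 and Gα16; Dosing: single nominal final test compound concentration of 3 µM; Schedule: seeding 17-24 h prior, 75-min 37 °C, 30-min RT dye loading; Detection: kinetic Fluo-8 calcium fluorescence measurement; Measure: % inhibition from peak post-agonist over basal fluorescence ratio; Benchmarks: vehicle and agonist controls.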
TAAR1 agonist = human TAAR1 agonism; Q96RJ0; CHO RD-HGA16 TAAR1, Fluo-8 calcium fluorescence; vehicle wells 0%, saturating PEA agonist 100%; activation, % at 3 µM; 360,000 tested, 0.99% active; AID 624467;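 active = activation above the mean activation of all test compounds in the run plus 3 SD, cut at about 38% in these data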
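System: CHO-derived RD-HGA16 cells with stable Gα16 and human TAAR1 / Times: 17-24 h plating, Fluo-8 75 min 37 °C, 30 min RT / Technique: calcium-sensitive Fluo-8 signal, excitation 470-495, emission 515-575 nm / Measure: % activation relative to PEA EC100 response / Benchmarks: DMSO and PEA EC100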
TAAR1 nonsel count = counter-screen for TAAR1 antagonists: nonselective antagonists; shares compounds with TAAR1 antag; AID 651780; inhibition, % at 3 µM; 2,400 tested, 77% active; counterscreen cell line, calcium fluorescence, antagonist mode; in the data active = inhibition above about 22%;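 note: CHO-Ga16 host cells stimulated with ATP at an EC80 level; 0% = agonist EC80 plus vehicle and 100% = vehicle without agonist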
TAAR1 ant conf = human TAAR1 antagonism, confirmed; shares compounds with TAAR1 antag; TAAR1-expressing cells, fluorescence antagonist read-out; inhibition, % at 3 µM; 2,400 tested, 40% active; AID 651785; in the data active = inhibition above about 49%;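 note: CHO-Ga16 host cells challenged with agonist PEA near its EC80; 0% = agonist at EC80 plus vehicle and 100% = vehicle with no agonist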
Ga16 nonsel ag = counter-screen for TAAR1 antagonists: nonselective Ga16 agonists | shares compounds with TAAR1 antag | Ga16-expressing cells, calcium fluorescence, agonist counterscreen | activation, % at 3 µM | 2,400 tested, 18% active | AID 651953; in the data active = activation above about 12%;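 note: 0% = vehicle wells and 100% = saturating stimulus response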
TAAR1 ag count = counter-screen for human TAAR1 antagonists: TAAR1 agonists. 2,400 tested, 2% active. shares compounds with TAAR1 antag. hTAAR1 cell line, fluorescence activation, agonist mode. activation, % at 3 µM; in the data active = activation above about 37%;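 note: CHO cells stably expressing TAAR1 with calcium dye readout; 0% = DMSO vehicle and 100% = full agonist response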
* hit, by the source's call; x = not tested or not shown.

SMILES | OXTR ag | V1aR counter | OXTR potentiator | TAAR1 antag | TAAR1 agonist | TAAR1 nonsel count | TAAR1 ant conf | Ga16 nonsel ag | TAAR1 ag count
Cc1ccc(-c2c(C(=O)N/N=C/c3cccs3)nnn2-c2nonc2N)cc1 | 18 | 17 | -10 | x | x | x | x | x | x
Cc1cc(NS(=O)(=O)c2ccc(NC(=O)CCSc3ccc(F)cc3)cc2)nc(C)n1 | 0 | 1 | 0 | -12 | 6 | x | x | x | x
O=C(CSc1c(Cl)cccc1Cl)N1CCC(c2nc3ccccc3s2)CC1 | 4 | 4 | -18 | 59* | 18 | 44* | 50* | 12* | 11
Cc1ccc(SCc2c(C(=O)N/N=C/c3ccc(C)o3)nnn2-c2nonc2N)cc1 | x | x | x | 29 | 3 | x | x | x | x
COc1ccc(CCNC(=O)C(=O)NCC2CCCN2S(=O)(=O)c2cc(C)ccc2C)cc1 (centres undefined) | 0 | 0 | -3 | 73* | 17 | 28* | 53* | 11 | 13
COc1ccc(-c2cc(C(=O)N3CCN(c4ncccn4)CC3)c3ccccc3n2)c(OC)c1 | -2 | 0 | 0 | 74* | 16 | 31* | 54* | 8 | 9
CCOC(=O)C(NCc1ccc(OC)cc1)(NC(C)=O)C(F)(F)F (centres undefined) | 0 | 0 | -9 | 18 | -1 | x | x | x | x
Cc1noc(NS(=O)(=O)c2ccc(NC(=O)c3cccc(S(=O)(=O)Nc4ccccc4F)c3)cc2)c1C | 1 | 1 | 3 | 100* | -3 | 2 | 1 | 4 | 3
CCOc1ccccc1N1CCN(c2ncnc3scc(-c4ccc(OC)cc4)c23)CC1 | 0 | 0 | -14 | 7 | -1 | x | x | x | x
Cc1cccc(N(C(=O)c2snc(C(N)=O)c2N)C(C(=O)NC2CCCC2)c2ccco2)c1 (centres undefined) | x | x | x | -12 | 15 | x | x | x | x
CC(C)C(=O)N1CCN(c2ccc(NC(=O)COc3ccccc3[N+](=O)[O-])cc2)CC1 | 14 | 13 | -34 | 73* | 31 | 55* | 76* | 20* | 21
COc1cc(NC(=O)N2CCNC2=O)cc(C(=O)Nc2cccc(C(F)(F)F)c2)c1 | 1 | 1 | -14 | 51* | 20 | 19 | 24 | 8 | 6
CCc1nc2ccc(C(=O)NCCc3ccccc3OC)cc2nc1CC | -3 | -2 | -10 | 11 | -3 | x | x | x | x
O=C(c1cc(-c2ccncc2)nc2ccccc12)N1CCN(Cc2ccccc2)CC1 | 0 | 0 | -3 | 57* | 19 | 19 | 40 | 12* | 14
O=C(Nc1ccccc1N1CCN(C(=O)c2ccccc2)CC1)c1ccc(Cl)cc1 | -2 | 0 | 0 | 55* | 5 | 24* | 46 | 5 | 1
C/C(=N\NC(=O)c1cc2ccccc2cc1O)c1cc2ccccc2o1 | -1 | 0 | -5 | 60* | 19 | 62* | 88* | 37* | 34
O=c1c2[nH]c3ccccc3c2ncn1Cc1ccco1 | -2 | -1 | 0 | 5 | 11 | x | x | x | x
C#CCN(C[C@@H](CC(C)C)NC(=O)OC(C)(C)C)S(=O)(=O)c1ccc(Br)cc1F | x | x | x | 51* | 2 | 16 | 16 | 3 | 2
